# Test results as given in article PMC7080047 (Medicinal Chemistry Research, 2014).
# Legend:
# [1] = system: NO production in chicken macrophages; conditions: ref Sung et al., 1994; cited from earlier work
# [2] = system: immune-activated NO production by mouse peritoneal cells; test: in vitro nitric oxide; assay type: cell-based; conditions: for IC50: read-out: NO-inhibitory IC 50, LPS/IFN-γ stimulated mouse peritoneal cells, 24 h; for concentration at which NO-suppressive effects were already apparent: dose-response, Fig. 2
# Outline: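 Peritoneal lavage cells (8 mL saline) pooled from 4–10 female C57BL/6 mice, 8–10 weeks old, seeded at 2 × 10^6 cells/mL in RPMI-1640 with 10% FBS, 37 °C, 5% CO2. Test compound (DMSO stock diluted in medium; DMSO control) added for 24 h with IFN-γ 0.5 ng/mL plus E. coli LPS 0.1 ng/mL, duplicates. Supernatant nitrite measured by Griess reagent at A540 against a nitrite standard curve, expressed as % of control.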
# HIV-1 = test: antiviral activity, HIV-1 in CEM cells; assay type: cell-based; conditions: Human immunodeficiency virus 1, CCRF-CEM, read-out: antiviral EC50
# HIV-2 = test: antiviral activity, HIV-2 in CEM cells; assay type: cell-based; conditions: Human immunodeficiency virus 2, CCRF-CEM, read-out: antiviral EC50
# HSV-1 = test: antiviral activity, HSV-1 in HeLa cells; assay type: cell-based; conditions: Human alphaherpesvirus 1, HeLa, read-out: antiviral EC50
# HSV-2 = test: antiviral activity, HSV-2 in HeLa cells; assay type: cell-based; conditions: Human alphaherpesvirus 2, HeLa, read-out: antiviral EC50
# vaccinia virus = test: antiviral activity, vaccinia virus in HeLa cells; assay type: cell-based; conditions: Orthopoxvirus vaccinia, read-out: antiviral EC50
# [3] = system: vesicular stomatitis virus (VSV); test: microbe, parasite or virus in culture; assay type: cell-based; conditions: HeLa, read-out: antiviral EC50
# Feline herpes virus = test: antiviral activity, Feline herpes virus in CRFK cells; assay type: cell-based; conditions: read-out: antiviral EC50
# [4] = system: respiratory syncytial virus (RSV); test: antiviral activity, respiratory syncytial virus in HeLa cells; assay type: cell-based; conditions: human respiratory syncytial virus, read-out: antiviral EC50
# Parainfluenza 3-virus = test: antiviral activity, Parainfluenza 3-virus in MDCK cells; assay type: cell-based; conditions: read-out: antiviral EC50
# Reovirus-1 = test: antiviral activity, Reovirus-1 in MDCK cells; assay type: cell-based; conditions: read-out: antiviral EC50
# Punta Toro virus = test: antiviral activity, Punta Toro virus in MDCK cells; assay type: cell-based; conditions: read-out: antiviral EC50
# [5] = system: viruses such as members of the Herpes, Picorna, and Pox groups; conditions: ref Marcialis et al., 1973, 1974, La Colla et al., 1975; cited from earlier work
compound,measurement,setting,value
"Nc1cc(O)nc(N)n1 [2,4-diamino-6-hydroxypyrimidine]",effect on NO production (in words),[1],suppresses NO production
"N=C(N)NN [Aminoguanidine, aminoguanidine, reference compound]",IC50,[2],77.8 µM
"Nc1nc(Cl)cc(Cl)n1 [Compound B1, 2-amino-4,6-dichloropyrimidine]",EC50,HIV-1,> 100 µg/mL
same,EC50,HIV-2,> 100 µg/mL
same,EC50,HSV-1,> 100 µg/mL
same,EC50,HSV-2,> 100 µg/mL
same,EC50,vaccinia virus,> 100 µg/mL
same,EC50,[3],> 100 µg/mL
same,EC50,Feline herpes virus,> 100 µg/mL
same,EC50,[4],> 100 µg/mL
same,EC50,Parainfluenza 3-virus,> 100 µg/mL
same,EC50,Reovirus-1,> 100 µg/mL
same,EC50,Punta Toro virus,> 100 µg/mL
same,concentration required for antiviral activities described in the literature,[5],~100 µg/mL
"C#CCc1c(Cl)nc(N)nc1Cl [Compound B6, 4,6-Dichloro-5-(prop-2-yn-1-yl)pyrimidin-2-amine]",concentration at which NO-suppressive effects were already apparent,[2],2.5 µM
"Nc1nc(Cl)c(F)c(Cl)n1 [Compound B12, 5-fluoro-2-amino-4,6-dichloropyrimidine]",concentration at which NO-suppressive effects were already apparent,[2],2.5 µM
same,effect on immune-activated NO production (in words),[2]; mouse peritoneal cells,nearly completely suppressed the production of NO
"N-(3-aminomethyl)-benzylacetamide [1,400 W, reference compound]",IC50,[2],3.87 µM
